Source: PubChem BioAssay (Johns Hopkins Ion Channel Center)
Compounds with a hit are over-represented: about 3.8% of the library has one in this group of screens.
KCNK9 block: human KCNK9 channel inhibition; AID 488922; B-score at 10 µM; HEK293 KCNK9, FluxOR thallium flux fluorescence; hits give low values; actives 1.2% (n = 310,000);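 active = ratio B-score over 3 SD below the library mean, with starting fluorescence within 5 SD of its mean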;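 note: negative B-score means less thallium flux so channel inhibition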
KCNQ1 block: inhibitors of human KCNQ1 potassium channel | CHO-K1 KCNQ1, FluxOR thallium flux fluorescence; hits give high values | B-score at 10 µM | actives 1.3% (n = 310,000);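 active = compounds whose thallium flux B-score, printed positive for inhibition, exceeds three library SD while starting fluorescence stays within three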;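 note: channel opened by potassium depolarization with thallium stimulus after 20 min compound exposure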
Target sequence (P51787 whole entry, looked up): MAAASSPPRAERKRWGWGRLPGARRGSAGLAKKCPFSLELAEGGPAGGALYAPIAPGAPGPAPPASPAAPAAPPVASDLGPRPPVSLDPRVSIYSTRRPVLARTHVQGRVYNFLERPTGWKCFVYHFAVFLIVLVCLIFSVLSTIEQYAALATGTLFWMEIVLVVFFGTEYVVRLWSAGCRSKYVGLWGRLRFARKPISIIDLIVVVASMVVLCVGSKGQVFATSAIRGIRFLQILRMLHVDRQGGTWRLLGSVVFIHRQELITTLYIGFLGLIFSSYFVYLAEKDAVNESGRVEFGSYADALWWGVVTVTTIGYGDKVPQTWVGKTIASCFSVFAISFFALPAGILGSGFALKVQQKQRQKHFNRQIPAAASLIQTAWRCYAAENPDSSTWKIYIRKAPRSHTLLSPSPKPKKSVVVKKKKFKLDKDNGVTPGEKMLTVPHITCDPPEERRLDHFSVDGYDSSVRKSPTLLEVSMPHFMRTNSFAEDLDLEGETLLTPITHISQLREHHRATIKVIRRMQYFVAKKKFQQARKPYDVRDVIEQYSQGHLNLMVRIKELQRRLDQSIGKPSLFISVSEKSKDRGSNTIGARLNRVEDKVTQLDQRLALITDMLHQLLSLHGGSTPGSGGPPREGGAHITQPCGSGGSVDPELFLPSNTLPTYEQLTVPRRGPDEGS
hERG protect: compounds protecting human hERG from proarrhythmic drug block; Q12809; CHO-hERG, FluxOR thallium flux, dofetilide IC70 present; activation (rescue from dofetilide block), less the hit threshold, % at 10 µM; actives 0.51% (n = 310,000); AID 1511;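 active = activation above the mean of controls blocked by dofetilide plus 5 SD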;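 note: thallium influx through hERG after potassium depolarization seen as dye fluorescence rise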
KCNK3 inh: human KCNK3 channel inhibition, primary screen; B-score at 10 µM; O14649; CHO-KCNK3 thallium flux, FluxOR fluorescence; hits give low values; actives 0.84% (n = 340,000);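 active = B-score under library mean minus 4 SD, starting fluorescence ratio at most library mean plus 5 SD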;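 note: more negative B-score means stronger inhibition of thallium flux through KCNK3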
KCNQ1 act: potentiates or activates the human KCNQ1 potassium channel. CHO-K1 KCNQ1, thallium flux FluxOR fluorescence; hits give high values. B-score at 10 µM. actives 0.35% (n = 310,000). AID 2648;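 active = fluorescence ratio B-score, a plate-corrected score, at least three library SD, with initial intensity B-score within 5 SD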
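Assay system: CHO-K1 cells stably expressing KCNQ1. Medium: assay buffer for compound exposure, DMSO matched across wells. Timing: 37 °C overnight plating, 90-min dark dye load, 20-min compound pretreatment. Signal: kinetic FluxOR fluorescence, 10 s baseline plus 110 s post-stimulus.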
Kir21 inh: blocks the mouse Kir2.1 inward-rectifier potassium channel; P35561; HEK293-Kir2.1, FluxOR thallium flux fluorescence; hits give low values; B-score at 10 µM; actives 0.85% (n = 310,000); AID 1672;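 active = fluorescence ratio B-score at or below minus 3 SD of library scores, with starting-brightness B-score within 2 SD, cut at about -4.2 in these data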;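 note: channel flux triggered by added potassium and thallium sulfate stimulus; B-score of peak minus minimum fluorescence over baseline after thallium stimulus; more negative B-score means stronger Kir2.1 block with less thallium influx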
A number is an active result; i = inactive; nt = no result shown.

SMILES | KCNK9 block | KCNQ1 block | hERG protect | KCNK3 inh | KCNQ1 act | Kir21 inh
Cc1ccc(CSCCNC(=O)CN2C(=O)c3ccccc3S2(=O)=O)cc1 | i | i | 4.9 | i | i | i
Cc1ccc(C(=O)NCCSCc2ccccc2)cc1[N+](=O)[O-] | i | i | i | i | i | i
Cc1ccc(C2C=C(c3ccccc3)Nc3ncnn32)cc1 (configuration not stated) | i | i | i | i | i | i
O=C1NC(c2ccccc2)=NC1(NS(=O)(=O)c1ccccc1)C(F)(F)F (configuration not stated) | i | i | i | i | i | i
N#Cc1c(NC(=O)CSc2n[nH]c(Cc3ccccc3)n2)oc(-c2ccccc2)c1-c1ccccc1 | i | 9 | i | i | i | i
O=C1C=C(c2ccccc2)OC(=O)C1C(=O)c1ccccc1 (configuration not stated) | i | i | 5.4 | i | i | i
O=C(CSc1nnc(COc2ccc(F)cc2)o1)N1c2ccccc2CCc2ccccc21 | -13 | i | i | i | i | i
CCCC1NC(=S)N(C2CCCCC2)C1=O (configuration not stated) | i | i | i | i | i | i
COCCCNCCCCOc1ccc(Br)cc1Cl | i | i | i | i | i | -6.8
CCCCNC(=S)N(Cc1c(C)noc1C)c1ccccc1 | i | i | i | i | i | -5.4
COc1cc(C(=O)NCC(c2ccc(F)cc2)N2CCOCC2)ccc1OCc1ccccc1Cl (configuration not stated) | i | 10 | i | i | i | i
CCc1ccc(OCc2ccc(C(=O)O)o2)cc1 | i | i | 5.2 | i | i | i
COc1ccc(CC(=O)N(c2ccccc2)c2nc(C)cs2)cc1 | i | i | i | i | i | -5.54
Cc1c(NC(=S)NC(=O)c2ccccc2Cl)c(=O)n(-c2ccccc2)n1C | i | i | i | i | i | i
CC(C)(CNS(=O)(=O)c1ccc(Br)s1)N1CCOCC1 | nt | nt | nt | i | nt | nt
OC(CNCCc1ccc(C(F)(F)F)cc1)COC(c1ccccc1)c1ccccc1 (configuration not stated) | i | i | i | i | i | -7.88
COc1ccc(-c2ccc(OC)c([C@H]3[C@@H]4C=CCC[C@@]4(C)C(=O)N3Cc3ccccc3)c2)cc1OC | i | i | i | i | i | i
CC(Oc1ccccc1Cl)C(=O)Nc1ccc(S(=O)(=O)N2CCCC2)cc1 (configuration not stated) | i | i | i | i | i | i
Cc1ccccc1-n1c2nc(=O)n(C)c(=O)c-2cc2ccccc21 | i | 7 | i | i | i | i
COc1cc(=O)n(C)c2c(OCC3OC(C)(C)OC3(C)C)cccc12 (configuration not stated) | i | i | i | i | i | i
O=C(Oc1ccc(Br)cc1C(=S)N1CCCC1)c1ccccc1Cl | -8 | i | i | i | i | i
CC(=O)NC(c1ccccc1)c1nc2ccccc2[nH]1 (configuration not stated) | i | i | i | -11 | i | i
COc1ccc(CN2CCNC(=O)C2CC(=O)N(C)Cc2ccon2)c(OC)c1 (configuration not stated) | i | 6 | i | i | i | i
CC(C)CC(=O)Nc1nnc(S(=O)(=O)Nc2ccccc2)s1 | i | i | i | i | i | i
COc1cccc(C(=O)C2CCCN(Cc3cccn3-c3ccccn3)C2)c1 (configuration not stated) | i | i | i | i | i | i
SMILES | KCNK9 block | KCNQ1 block | hERG protect | KCNK3 inh | KCNQ1 act | Kir21 inh
CCOCCCNCc1ccc(OCc2ccccc2Cl)cc1 | i | i | i | i | i | -4.33
O=C(c1ccco1)N1CCN(C(=O)N2c3ccccc3Sc3ccccc32)CC1 | i | i | i | i | i | i
Cc1cc(C)cc(NC(N)=S)c1 | i | i | i | i | i | i
Cc1ccc(S(=O)(=O)N(C)C)cc1NC(=O)COC(=O)/C(=C/c1ccc(F)cc1)c1cccs1 | -7.3 | i | i | i | i | i
Cc1ccc(S(=O)(=O)Nc2nc(-c3ccccc3)cs2)cc1 | i | i | i | i | i | i
CC(C)(C)C(=O)NC(=S)N1CCc2ccccc21 | i | i | i | i | i | i
CCOC(=O)c1c(C)noc1-c1ccc(Br)o1 | i | i | i | i | i | i
O=C1C2CCCCC2C(=O)N1Cc1ccccc1 (configuration not stated) | i | i | i | i | i | i
